High-throughput results as filed in PubChem BioAssay.
LYP act: activators of human LYP (PTPN22) phosphatase; Q9Y2R2; recombinant LYP, DiFMUP fluorescence; 0 = plate median, 100 = signal doubled; activation, % at 2 µM; hit rate 0.11% among 96,000; AID 697;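 active means activation at 2 µM above a set limit, the mean plus 5 SD, cut at about 37% in these data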
HIV Rev-RRE inh: HIV Rev-RRE protein-RNA interaction inhibition | hit rate 0.79% among 97,000 | Rev peptide-RRE RNA binding, FRET | inhibition, % at 8 µM;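 active means inhibition above the screen-wide mean plus 3 SD, cut at about 35% in these data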;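 further: 0% = median DMSO wells and 100% = median Neomycin B control wells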
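Test system: Cy5-tagged RRE RNA duplex with fluorescein-tagged Rev peptide | Read-out: % inhibition of FRET ratio versus controls | Probe or stimulus: Labelled Rev peptide | Incubation: 5 min RNA-compound premix plus 15 min binding step, 25 °C | Technique: FRET fluorescence readout | Benchmarks: DMSO low control, neomycin B high control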
hDAT+cocaine: changed human dopamine transporter uptake under cocaine IC80; LLC-PK1 hDAT cells, [14C]-dopamine uptake with cocaine IC80; actives deviate in either direction; B-score at 10 µM; hit rate 1.3% among 110,000; Q01959; AID 449768;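 active means Z score or B-score, a plate-position-corrected score, falls beyond the plate's 99.7% confidence bounds, in either direction; inactive means both scores lie inside the 99.7% bounds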;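 further: scored against the spread of the other compound wells on the same plate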
PLK1 kinase inh: blocks human PLK1 kinase activity; P53350; recombinant PLK1 kinase, TR-FRET peptide phosphorylation; inhibition, % at 10 µM; hit rate 0.53% among 97,000;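 active means inhibition of 50% or more in the single-concentration screen; inactive means inhibition below 50%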;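 further: 0% = DMSO max control and 100% = H-89 dihydrochloride min control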
LYP inh 2: inhibitors of human LYP (PTPN22) phosphatase | inhibition, % at 2 µM | hit rate 0.21% among 96,000 | recombinant LYP catalytic domain, DiFMUP fluorescence | AID 640 | Q9Y2R2;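 active means inhibition at 2 µM at or above a set limit, the screen mean plus 3 SD, cut at about 24% in these data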;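 further: 0% = DMSO with enzyme and 100% = enzyme fully blocked by orthovanadate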
Plk1 PBD FP: blocks phosphopeptide binding to human Plk1 polo box domain | P53350 | Plk1 PBD phosphopeptide binding, fluorescence polarization | hit rate 0.13% among 97,000 | inhibition, %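 (tested at about 20 µM)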; in the data active means inhibition above about 34%, passing the limit was not always enough
The depositor's hits bear a star; x = not tested or not shown; [ ] = another dose, or the depositor's remark. An excerpt weighted towards active compounds, which were near 2.7% of everything screened.

SMILES	LYP act	HIV Rev-RRE inh	hDAT+cocaine	PLK1 kinase inh	LYP inh 2	Plk1 PBD FP
C=CCn1c(=O)c2ccccc2n2c(SCc3nc4ccccc4s3)nnc12	9	6	3.6*	-7	-8	33
CC/C(=N\NC(=O)c1ccc(-c2ccccc2)cc1)C12CC3CC(CC(C3)C1)C2	-14	5	-0.32	6	12	-12
NS(=O)(=O)c1ccc(NCc2cc(Cl)ccc2OCc2ccccc2F)cc1	10	11	0.058	-14	-8	-12
CC(=O)c1ccc(NS(=O)(=O)Cc2ccc(Cl)cc2)cc1	-2	6	3.2*	-7	3	32
Cc1cc(F)ccc1NCc1ccncc1	x	x	-0.036	x	x	x
CSc1n[nH]c(NCc2ccc(C)cc2)n1	5	12	-0.49	-13	-4	-27
CCC(CO)N=CC1=C(O)C(C(=O)c2ccccc2)CCC1=O (stereo not given)	-5	3	-0.11	-9	4	3
COCCn1c(=NC(=O)c2ccc3c(c2)OCO3)c(C#N)cc2c(=O)n3cccc(C)c3nc21	2	6	-2.2*	-15	-4	-13
Fc1ccc(-c2nn3c(C4COc5ccccc5O4)nnc3s2)cc1 (stereo not given)	2	12	x	-2	-2	2
CCn1c2ccccc2c2cc(N)ccc21	3	57*	0.0029	-7	-4	3
CSc1cc(-c2ccc(Cl)cc2)c(C(=O)NN)s1	-5	5	3.2*	-7	8	-30
CCOc1cccc(C(=O)NC(=S)Nc2ccc(N3CCCC3)cc2)c1	-3	0	0.76*	-2	9	-3
CCCC(=O)Nc1ccc(C(=O)Nc2nnc(COCC)s2)cc1	7	0	-7.8*	-11	-8	0
Cc1cc2n(n1)C(c1ccc3c(c1)OCO3)Nc1c(C)cccc1-2 (stereo not given)	8	7	3.5*	-10	-10	10
CS(=O)(=O)c1sc2nc(-c3cccs3)cc(-c3ccccc3)c2c1N	-5	36*	0.15	-7	3	-14
Cc1nc2ccc(S(=O)(=O)N(C)CC(=O)NCc3ccc4c(c3)OCO4)cc2s1	-2	5	0.029	6	1	8
O=C(c1ccc(Cl)c(S(=O)(=O)N2CCCCCC2)c1)N1CCN(c2ccccn2)CC1	3	0	2.7*	-4	-4	-8
CN1CCN(C(=O)c2ccc(Cl)c(S(=O)(=O)N3CCCCC3)c2)CC1	x	x	-0.041	x	x	x
CCCCCCNC(=O)n1cc(F)c(=O)[nH]c1=O	x	x	0.74	x	x	x
Cc1ccc(S(=O)(=O)N2CCCN(c3nc4cc(C)ccc4cc3C#N)CC2)cc1	-2	37*	1.8	-10	2	-23
O=C(CSc1nc2cc(Cl)ccc2s1)c1cc2ccccc2o1	-4	68*	x	-9	6	10
CN1/C(=C/C2CC(=O)N(c3ccc([N+](=O)[O-])cc3)C2=O)C(C)(C)c2ccccc21 (stereo not given)	-1	10	2.9*	-7	0	-6
CN(CCOc1ccc(-c2ccn(S(=O)(=O)c3c(Cl)cccc3Cl)n2)cc1)c1ccccn1	-4	10	0.37	-15	2	-6
CCCCOCCCNC(=O)CCCOc1ccccc1	4	3	-0.98	-12	-3	-22
C=C(C)C(=O)Nc1cccc(C2=NOC3(C2)C[C@H](C(N)=O)N(C(=O)c2ccccc2C(=O)c2ccccc2)C3)c1 (stereo not given in full)	x	x	1.1	x	x	x
CCN(CC)C(=O)CC(c1ccc(N(C)C)cc1)c1c(O)cc(OC)cc1OC (stereo not given)	x	x	1.1	x	x	x
Cn1c(-c2sccc2OCc2ccccc2)n[nH]c1=S	-12	-2	-10*	-7	15	-2
O=C(CCn1c(=O)oc2ccccc21)N1CCN(c2ccccc2Cl)CC1	-6	14	3.4*	-7	4	-16
N=C1/C(=C\c2ccc(SCc3ccco3)o2)C(=O)N=C2SC=NN12	0	59*	0.032	-5	5	-3
